# pIC50: −log10 of the molar value. Activity calls are given as the source filed them.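 The calls were made as follows: active = any inhibition of the KCNQ1 potassium channel at some tested dose, with a fitted dose response curve; inactive = no inhibition at any dose or no curve fitted.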
# Biological target: Potassium voltage-gated channel subfamily KQT member 1 (Homo sapiens) (UniProt P51787)
# Assay: KCNQ1 channel current inhibition, SAR follow-up, selectivity assay for KCNQ2 inhibitor project, automated patch clamp, KCNQ1-CHO cells (AID 588425)
# Details: not given
# Outline: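 System: CHO cells expressing the KCNQ1 potassium channel / Medium: NaCl/HEPES external, KCl/K-gluconate internal solutions / Probe or stimulus: voltage stimulus from -70 mV holding, stepped to +40 mV / Compound dosing: multiple concentrations per compound / Times: 2,000 ms depolarization per sweep / Signal: automated perforated-patch current recording / Read-out: percent change of steady-state +40 mV current, post- versus pre-compound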
# Chain of Potassium voltage-gated channel subfamily KQT member 1 (Homo sapiens) (P51787 whole entry, looked up): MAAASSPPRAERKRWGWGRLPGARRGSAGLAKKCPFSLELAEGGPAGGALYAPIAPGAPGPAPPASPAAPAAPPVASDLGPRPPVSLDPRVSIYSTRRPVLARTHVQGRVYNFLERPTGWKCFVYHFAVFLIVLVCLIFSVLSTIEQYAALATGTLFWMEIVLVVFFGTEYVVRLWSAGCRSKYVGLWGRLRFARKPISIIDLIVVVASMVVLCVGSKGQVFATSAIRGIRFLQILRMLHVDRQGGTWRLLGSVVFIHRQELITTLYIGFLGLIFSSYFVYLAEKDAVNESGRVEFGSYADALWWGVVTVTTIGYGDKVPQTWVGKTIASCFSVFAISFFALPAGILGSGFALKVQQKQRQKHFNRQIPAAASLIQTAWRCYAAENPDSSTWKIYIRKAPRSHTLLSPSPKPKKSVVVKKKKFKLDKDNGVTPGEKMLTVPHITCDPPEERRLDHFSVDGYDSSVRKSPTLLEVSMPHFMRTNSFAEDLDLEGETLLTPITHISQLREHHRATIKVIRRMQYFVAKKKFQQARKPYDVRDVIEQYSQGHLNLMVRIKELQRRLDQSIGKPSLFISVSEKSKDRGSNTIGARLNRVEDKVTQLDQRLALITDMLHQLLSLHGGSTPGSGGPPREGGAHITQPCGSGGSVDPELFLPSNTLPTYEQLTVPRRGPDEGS
row,Compound,pIC50
1,CC(C(=O)Nc1ccccc1N1CCCC1)c1ccccc1 (stereo unspecified),4.54
2,CCC(C(=O)Nc1ccccc1-n1cccc1)c1ccccc1 (stereo unspecified),4.86
3,CCC(C(=O)Nc1ccc(N2CCCC2)cc1)c1ccccc1 (stereo unspecified),4.54
4,CCC(C(=O)Nc1ccccc1N1CCCC1)c1ccc(Cl)c(Cl)c1 (stereo unspecified),5.00
5,CC[C@@H](C(=O)Nc1ccc(N2CCCC2)cc1)c1ccccc1,4.83
6,O=C(Nc1ccccc1N1CCCC1)C1CCc2ccccc21 (stereo unspecified),4.92

# Second part, the compound after the results:
row,pIC50,Compound
1,4.66,CCC(C(=O)Nc1ccccc1N1CCCC1)c1cccc(OC)c1 (stereo unspecified)
2,4.71,CCC(C(=O)Nc1ccccc1N1CCCC1)c1ccccc1 (stereo unspecified)
3,5.06,CC[C@@H](C(=O)Nc1ccccc1N1CCCC1)c1ccccc1
4,5.17,CCC(C(=O)Nc1ccccc1N1CCCC1)c1ccc(F)cc1 (stereo unspecified)
5,4.95,CCC(C(=O)Nc1ccccc1N1CCCC1)c1cccc(Cl)c1 (stereo unspecified)
6,4.75,CCC(C(=O)Nc1ccccc1N1CCCC1)c1cccc(F)c1 (stereo unspecified)
7,5.53,CC[C@H](C(=O)Nc1ccccc1N1CCCC1)c1ccccc1
8,5.59,CCC(C(=O)Nc1ccccc1N1CCCC1)c1ccc(F)c(F)c1 (stereo unspecified)

# Same assay, conditions: at 30 µM (top of the series)
row,Compound,"current change, negative = inhibition"
1,CCC(C(=O)Nc1ccccc1N1CCCC1)c1ccc(Cl)cc1 (stereo unspecified),inactive
2,CC[C@H](C(=O)Nc1ccc(N2CCCC2)cc1)c1ccccc1,inactive
3,CCC(C(=O)Nc1ccccc1-c1ccccc1)c1ccccc1 (stereo unspecified),inactive
4,CCC(C(=O)Nc1ccccc1N1CCCC1)c1ccccc1F (stereo unspecified),inactive
5,C[C@H](C(=O)Nc1ccccc1N1CCCC1)c1ccccc1,inactive

# Continued, values first:
row,"current change, negative = inhibition",Compound
1,inactive,CCC(C(=O)Nc1ccccc1N1CCCC1)c1cccc(C)c1 (stereo unspecified)
2,inactive,CCC(C(=O)Nc1ccccc1N1CCCC1)c1cccc(C(F)(F)F)c1 (stereo unspecified)

# — PubChem BioAssay AID588425 (Johns Hopkins Ion Channel Center, 2011)
